Measurements from ChEMBL document CHEMBL1157083, “Characterization of tamulamides A and B, polyethers isolated from the marine dinoflagellate Karenia brevis” (J Nat Prod, 2010).

Columns and labels:
[1] = system: Ovis aries; test: Bronchoconstriction in sheep asthma model assessed as pulmonary airflow resistance at 10 pg/ml administered through aerosol for 20 breaths by pneumotachography relative to control; type: functional
[2] = Displacement of [3H]PbTx-3 from rat brain synaptosome voltage-sensitive sodium channel site 5 after 1 hr by rapid filtration based scintillation counting; type: tissue-based
Outline: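 Rat brain synaptosomes (0.1 mg protein/mL final) were incubated on ice for at least 1 h with about 1.5 nM [3H]-PbTx-3 and competitor (0 to 10 μM). Buffer was HEPES/choline chloride medium, pH 7.4, with 1 mg/mL BSA. Bound label was filtered and counted by scintillation. Apparent Ki came from one-site competition fits, with ≥3 experiments each run in duplicate or triplicate.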

[3] = system: Gambusia affinis; test: Toxicity in mosquito fish assessed as time required for mortality at 200 nM; type: organism-based; settings: in vivo, 0.2 µM
Outline: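 Fish received 0.2 mL of test solution or an EtOH vehicle in tank water, giving 25-200 nM final. Five fish were used per concentration. Fish were watched for 24 h or until death. Time of death in minutes is given as mean ± S.E.M., compared by t-test.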

[4] = system: Ovis aries; test: Bronchoconstriction in sheep 2164 asthma model assessed as pulmonary airflow resistance at 10 pg/ml administered through aerosol for 20 breaths by pneumotachography relative to control; type: functional
[5] = system: Ovis aries; test: Bronchoconstriction in sheep 2297 asthma model assessed as pulmonary airflow resistance at 10 pg/ml administered through aerosol for 20 breaths by pneumotachography relative to control; type: functional
[6] = system: Ovis aries; test: Bronchoconstriction in sheep 1988 asthma model assessed as pulmonary airflow resistance at 10 pg/ml administered through aerosol for 20 breaths by pneumotachography relative to control; type: functional
[7] = system: Ovis aries; test: Bronchoconstriction in sheep 2263 asthma model assessed as pulmonary airflow resistance at 10 pg/ml administered through aerosol for 20 breaths by pneumotachography relative to control; type: functional
[8] = system: Gambusia affinis; test: Toxicity in mosquito fish at 25 to 200 nM up to 24 hrs; type: organism-based; settings: in vivo, 0.2 µM
Outline: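 Fish each received 0.2 mL test solution or EtOH vehicle (0.2 mL), giving final water concentrations of 0, 25, 50, 100 or 200 nM. PbTx-2 positive control at 200 nM. Five fish per concentration. Monitored for 24 hours or until death; time of death as mean ± S.E.M., two-way Student's t-test.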

Row | Compound | Activity [1] [%] | Ki [2] [µM] | Activity [3] | Activity [4] [%] | Activity [5] [%] | Activity [6] [%] | Activity [7] [%] | Activity [8]
1 | C=C(COC(=O)c1ccc2ccccc2c1)C[C@@H]1C[C@H](O)[C@]2(C)O[C@@H]3C[C@@H]4O[C@@H]5C[C@]6(C)O[C@]7(C)CC[C@@H]8O[C@@H]9C[C@]%10(C)O[C@@H]%11C(C)=CC(=O)O[C@H]%11C[C@H]%10O[C@H]9C[C@@H](C)[C@H]8O[C@H]7C[C@H]6O[C@@]5(C)C/C=C\[C@H]4O[C@H]3C[C@H]2O1 | 0 | – | – | – | – | – | – | –
2 | C=C/C=C\CC[C@H]1O[C@H]2CC[C@@]3(C)O[C@H]4[C@@H](O)C[C@@]5(C)O[C@@H](CC/C=C(C)/C(C)=C/C=O)[C@@H](C)C[C@H]5O[C@@H]4C[C@@H]3O[C@@H]2CC[C@@]1(C)O [BREVENAL] | 4 | 0.17 | – | – | – | – | – | –
3 | C=C(C=O)C[C@@H]1C[C@H](O)[C@]2(C)O[C@@H]3C[C@@H]4O[C@@H]5C[C@]6(C)O[C@]7(C)CC[C@@H]8O[C@@H]9C[C@]%10(C)O[C@@H]%11C(C)=CC(=O)O[C@H]%11C[C@H]%10O[C@H]9C[C@@H](C)[C@H]8O[C@H]7C[C@H]6O[C@@]5(C)C/C=C\[C@H]4O[C@H]3C[C@H]2O1 [BREVETOXIN B] | 226 | 0.0012 | Toxic | – | – | – | – | –
4 | CC(=O)NC[C@@H]1O[C@@H]2C[C@]3(C)O[C@@H]4C=C[C@@H]5O[C@@H]6C=C[C@@H]7O[C@H](/C=C/C=C/C=O)C=C[C@H]7O[C@H]6C[C@H]5O[C@@]4(C)C[C@H]3O[C@H]2C[C@H]1O [TAMULAMIDE A] | – | 2.5 | – | 43 | 34 | 39 | 42 | Non-toxic
5 | CC(=O)NC[C@@H]1O[C@@H]2C[C@]3(C)O[C@@H]4C=C[C@@H]5O[C@@H]6C=C[C@@H]7O[C@H](/C=C/C=C/C=O)C=C[C@H]7O[C@H]6C[C@H]5O[C@H]4C[C@H]3O[C@H]2C[C@H]1O [TAMULAMIDE B] | – | 0.21 | – | 34 | 33 | 36 | 37 | Non-toxic
